# Laboratory results as given in ChEMBL document CHEMBL1795235, “Quercetin diacylglycoside analogues showing dual inhibition of DNA gyrase and topoisomerase IV as novel antibacterial agents” (J Med Chem, 2011).
# Legend:
# Staphylococcus aureus [1] = test: Antibacterial activity against methicillin-resistant Staphylococcus aureus OM481 after 24 hrs by microdilution method; type: functional; details: OM481, 24 h
# In short: (§1)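 Broth microdilution in Mueller-Hinton broth with 0.85% NaCl, inoculum about 10^5 CFU per 100 μL. Compounds were diluted in water from 25.6 mg/mL stocks to final 2-fold series of 0.062–128 μg/mL. Plates were incubated 24 h at 35 °C. MIC was the lowest concentration at which all triplicate wells were clear, from three independent determinations.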
# Staphylococcus aureus [2] = test: Antibacterial activity against vancomycin-intermediate Staphylococcus aureus Mu50 after 24 hrs by microdilution method; type: functional; details: Mu50, 24 h; in short: as §1
# Enterococcus [3] = test: Antibacterial activity against vancomycin resistant Enterococcus NCTC 12201 after 24 hrs by microdilution method; type: functional; details: NCTC 12201, 24 h; in short: as §1
# Enterococcus [4] = test: Antibacterial activity against vancomycin resistant Enterococcus FN-1 after 24 hrs by microdilution method; type: functional; details: FN-1, 24 h; in short: as §1
# [5] = Inhibition of Staphylococcus aureus DNA Topoisomerase 4-mediated decatenation of kDNA after 30 mins by densitometry
# In short: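 Purchased S. aureus topoIV, one unit with 200 ng kDNA, 37 °C, 30 min. Products resolved on 1.0% agarose in TAE. IC50 of decatenation from densitometry by interpolation equation, at least three determinations.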
# [6] = Inhibition of Escherichia coli DNA topoisomerase 4 subunit ParC/DNA topoisomerase 4 subunit ParE-mediated decatenation of kDNA by densitometry
# In short: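 Purchased E. coli topoIV kit enzyme, one unit with 200 ng kDNA, 37 °C, 30 min. Buffer: 50 mM HEPES-KOH pH 7.6, 5 mM magnesium acetate, 100 mM potassium glutamate, 10 mM DTT, 1 mM ATP, 40% glycerol. Gel on 1.0% agarose in TAE. IC50 of decatenation from densitometry by interpolation equation, at least three determinations.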
# Staphylococcus aureus [7] = test: Antibacterial activity against methicillin-susceptible Staphylococcus aureus 209P after 24 hrs by microdilution method; type: functional; in short: as §1
# Staphylococcus aureus [8] = test: Antibacterial activity against methicillin-resistant Staphylococcus aureus COL after 24 hrs by microdilution method; type: functional; in short: as §1
# Streptococcus pneumoniae = test: Antibacterial activity against Streptococcus pneumoniae R6 after 24 hrs by microdilution method; type: functional; details: R6, 24 h
# In short: (§2)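 Broth microdilution in Mueller-Hinton broth with 0.85% NaCl, inoculum about 10^5 CFU per 100 μL. Compounds diluted from 25.6 mg/mL stocks in water to 2-fold series, final 0.062–128 μg/mL. […] Three independent determinations.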
# Staphylococcus aureus [9] = test: Antibacterial activity against methicillin-resistant Staphylococcus aureus OM584 after 24 hrs by microdilution method; type: functional; details: OM584, 24 h; in short: as §1
# Staphylococcus aureus [10] = test: Antibacterial activity against methicillin-resistant Staphylococcus aureus N315 after 24 hrs by microdilution method; type: functional; details: N315, 24 h; in short: as §1
# Escherichia coli = test: Antibacterial activity against Escherichia coli K-12 after 24 hrs by microdilution method; type: functional; details: K-12, 24 h; in short: as §2
# Pseudomonas aeruginosa = test: Antibacterial activity against Pseudomonas aeruginosa PAO1 after 24 hrs by microdilution method; type: functional; details: PAO1, 24 h; in short: as §2
# [11] = Inhibition of Escherichia coli DNA gyrase assessed as inhibition of pBR322 supercoiling by densitometry
# In short: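 One unit of E. coli gyrase with 0.5 μg relaxed pBR322 DNA, 37 °C, 30 min. Stopped with sucrose/EDTA dye, run on 1.0% agarose in TAE. IC50 from densitometry via log-interpolation equation.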
smiles,measurement,setting,value
CCOc1ccc(CCC(=O)O[C@H]2[C@H](Oc3c(-c4ccc(O)c(O)c4)oc4cc(O)cc(O)c4c3=O)O[C@H](CO)[C@@H](O)[C@@H]2OC(=O)CCc2ccc(OCC)cc2)cc1,MIC,Staphylococcus aureus [1],2 µg/mL
same,MIC,Staphylococcus aureus [2],1 µg/mL
same,MIC,Enterococcus [3],4 µg/mL
same,MIC,Enterococcus [4],2 µg/mL
same,IC50,[5],3.02 µM
same,IC50,[6],> 12 µM
same,MIC,Staphylococcus aureus [7],1 µg/mL
same,MIC,Staphylococcus aureus [8],4 µg/mL
same,MIC,Streptococcus pneumoniae,1 µg/mL
same,MIC,Staphylococcus aureus [9],2 µg/mL
same,MIC,Staphylococcus aureus [10],1 µg/mL
CC(=O)OC[C@H]1O[C@@H](Oc2c(-c3ccc(O)c(O)c3)oc3cc(O)cc(O)c3c2=O)[C@H](OC(C)=O)[C@@H](OC(C)=O)[C@H]1OC(C)=O,MIC,Staphylococcus aureus [1],32 µg/mL
same,MIC,Staphylococcus aureus [2],64 µg/mL
same,MIC,Escherichia coli,> 128 µg/mL
same,MIC,Enterococcus [3],32 µg/mL
same,MIC,Enterococcus [4],32 µg/mL
same,MIC,Staphylococcus aureus [7],64 µg/mL
same,MIC,Staphylococcus aureus [8],128 µg/mL
same,MIC,Streptococcus pneumoniae,64 µg/mL
same,MIC,Staphylococcus aureus [9],32 µg/mL
same,MIC,Staphylococcus aureus [10],64 µg/mL
same,MIC,Pseudomonas aeruginosa,> 128 µg/mL
CCCc1ccc(C(=O)O[C@H]2[C@H](Oc3c(-c4ccc(O)c(O)c4)oc4cc(O)cc(O)c4c3=O)O[C@H](CO)[C@@H](O)[C@@H]2OC(=O)c2ccc(CCC)cc2)cc1,MIC,Staphylococcus aureus [1],2 µg/mL
same,MIC,Staphylococcus aureus [2],1 µg/mL
same,MIC,Enterococcus [3],4 µg/mL
same,MIC,Enterococcus [4],2 µg/mL
same,IC50,[5],1.83 µM
same,IC50,[6],11.8 µM
same,MIC,Staphylococcus aureus [7],1 µg/mL
same,MIC,Staphylococcus aureus [8],4 µg/mL
same,MIC,Streptococcus pneumoniae,1 µg/mL
same,MIC,Staphylococcus aureus [9],2 µg/mL
same,MIC,Staphylococcus aureus [10],1 µg/mL
O=C(Cc1ccc(F)cc1)O[C@H]1[C@H](Oc2c(-c3ccc(O)c(O)c3)oc3cc(O)cc(O)c3c2=O)O[C@H](CO)[C@@H](O)[C@@H]1OC(=O)Cc1ccc(F)cc1,MIC,Staphylococcus aureus [1],2 µg/mL
same,MIC,Staphylococcus aureus [2],1 µg/mL
same,MIC,Enterococcus [3],4 µg/mL
same,MIC,Enterococcus [4],2 µg/mL
same,IC50,[5],1.45 µM
same,IC50,[6],10.1 µM
same,MIC,Staphylococcus aureus [7],1 µg/mL
same,MIC,Staphylococcus aureus [8],4 µg/mL
same,MIC,Streptococcus pneumoniae,1 µg/mL
same,MIC,Staphylococcus aureus [9],2 µg/mL
same,MIC,Staphylococcus aureus [10],1 µg/mL
CN[C@H](CC(C)C)C(=O)N[C@H]1C(=O)N[C@@H](CC(N)=O)C(=O)N[C@H]2C(=O)N[C@H]3C(=O)N[C@H](C(=O)N[C@H](C(=O)O)c4cc(O)cc(O)c4-c4cc3ccc4O)[C@H](O)c3ccc(c(Cl)c3)Oc3cc2cc(c3O[C@@H]2O[C@H](CO)[C@@H](O)[C@H](O)[C@H]2O[C@H]2C[C@](C)(N)[C@H](O)[C@H](C)O2)Oc2ccc(cc2Cl)[C@H]1O [VANCOMYCIN],MIC,Staphylococcus aureus [1],0.25 µg/mL
same,MIC,Staphylococcus aureus [2],8 µg/mL
same,MIC,Enterococcus [3],> 128 µg/mL
same,MIC,Enterococcus [4],> 128 µg/mL
same,MIC,Staphylococcus aureus [7],0.25 µg/mL
same,MIC,Staphylococcus aureus [8],0.25 µg/mL
same,MIC,Streptococcus pneumoniae,0.25 µg/mL
same,MIC,Staphylococcus aureus [9],0.25 µg/mL
same,MIC,Staphylococcus aureus [10],0.25 µg/mL
CCOc1ccc(C(=O)O[C@H]2[C@H](Oc3c(-c4ccc(O)c(O)c4)oc4cc(O)cc(O)c4c3=O)O[C@H](CO)[C@@H](O)[C@@H]2OC(=O)c2ccc(OCC)cc2)cc1,MIC,Staphylococcus aureus [1],2 µg/mL
same,MIC,Staphylococcus aureus [2],1 µg/mL
same,MIC,Enterococcus [3],4 µg/mL
same,MIC,Enterococcus [4],2 µg/mL
same,IC50,[5],1.98 µM
same,IC50,[6],11 µM
same,MIC,Staphylococcus aureus [7],1 µg/mL
same,MIC,Staphylococcus aureus [8],4 µg/mL
same,MIC,Streptococcus pneumoniae,1 µg/mL
same,MIC,Staphylococcus aureus [9],2 µg/mL
same,MIC,Staphylococcus aureus [10],1 µg/mL
O=C(CCc1ccc(O)cc1)O[C@H]1[C@H](Oc2c(-c3ccc(O)c(O)c3)oc3cc(O)cc(O)c3c2=O)O[C@H](CO)[C@@H](O)[C@@H]1OC(=O)CCc1ccc(O)cc1,MIC,Staphylococcus aureus [1],2 µg/mL
same,MIC,Staphylococcus aureus [2],1 µg/mL
same,MIC,Enterococcus [3],4 µg/mL
same,MIC,Enterococcus [4],2 µg/mL
same,IC50,[5],1.98 µM
same,IC50,[6],11.8 µM
same,MIC,Staphylococcus aureus [7],1 µg/mL
same,MIC,Staphylococcus aureus [8],4 µg/mL
same,MIC,Streptococcus pneumoniae,1 µg/mL
same,MIC,Staphylococcus aureus [9],2 µg/mL
same,MIC,Staphylococcus aureus [10],1 µg/mL
CCn1cc(C(=O)O)c(=O)c2cc(F)c(N3CCNCC3)cc21 [NORFLOXACIN],MIC,Staphylococcus aureus [1],64 µg/mL
same,MIC,Staphylococcus aureus [2],> 128 µg/mL
same,MIC,Escherichia coli,0.25 µg/mL
same,IC50,[11],0.09 µM
same,MIC,Enterococcus [3],4 µg/mL
same,MIC,Enterococcus [4],> 128 µg/mL
same,IC50,[5],3.5 µM
same,MIC,Staphylococcus aureus [7],0.5 µg/mL
same,MIC,Staphylococcus aureus [8],1 µg/mL
same,MIC,Streptococcus pneumoniae,0.25 µg/mL
same,MIC,Staphylococcus aureus [9],128 µg/mL
same,MIC,Staphylococcus aureus [10],2 µg/mL
same,MIC,Pseudomonas aeruginosa,0.25 µg/mL
CC1O[C@H](Oc2c(-c3ccc(O)cc3)oc3cc(O)cc(O)c3c2=O)[C@@H](OC(=O)/C=C/c2ccc(O)cc2)[C@@H](O)[C@@H]1OC(=O)/C=C/c1ccc(O)cc1 (some centres undefined),MIC,Staphylococcus aureus [1],1 µg/mL
same,MIC,Escherichia coli,> 128 µg/mL
same,IC50,[11],3.11 µM
same,MIC,Enterococcus [3],4 µg/mL
same,MIC,Enterococcus [4],8 µg/mL
same,IC50,[5],2.7 µM
same,MIC,Staphylococcus aureus [7],0.5 µg/mL
same,MIC,Staphylococcus aureus [8],1 µg/mL
same,MIC,Staphylococcus aureus [9],2 µg/mL
same,MIC,Staphylococcus aureus [10],1 µg/mL
same,MIC,Pseudomonas aeruginosa,> 128 µg/mL
